Calls of active or inactive are those of the source. The rule behind the calls is not given here.

Assay [1] is filed under the species Rattus norvegicus. The experiment in a line: Antagonistic activity was measured by Rat tail-flick morphine antagonist procedure. The class given is functional. Put shortly:
(§1)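 Rat tail-flick test: the compound's ability to block analgesia from a fixed challenge dose of morphine was scored across a dose-response.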

For assay [2], the system named is Mus musculus. Kind of assay: Agonistic activity was measured by Mouse acetic acid writhing test; IA is Inactive at highest dose tested (10 mg/Kg). The class given is functional, organism-based.
For assay [3], the species on record is Mus musculus. Kind of assay: Agonistic activity by mouse acetic acid writhing test. The format is functional. Background: Writhing tests count abdominal constrictions after an irritant is injected.
The species entered for assay [4] is Rattus norvegicus. The experiment in a line: Antagonistic activity was measured by Rat tail-flick morphine antagonist procedure; unable to achieve satisfactory dose response. The class given is functional, organism-based. In a few lines:
as §1

In assay [5] the test system is Rattus norvegicus. The experiment in a line: Antagonistic activity was measured by Rat tail-flick morphine antagonist procedure; IA is Inactive at highest dose tested (10 mg/Kg). The class given is functional, organism-based. Put shortly:
as §1

Turning to `COc1ccc2c3c1OC1C(=O)C(C(=O)c4ccccc4)CC4C(C2)N(CC2CC2)CCC314` (stereo not drawn), the AD50 in the assay listed under Rattus norvegicus [1] was 8 mg/kg.

Usually ED50 stands for the dose at which the effect has come halfway, by size or by number of responders. For the molecule `CC(C)(C)CC(=O)C1CC2C3Cc4ccc(O)c5c4C2(CCN3CC2CC2)C(O5)C1=O` (stereo not drawn), the ED50 result with Mus musculus [2] was “inactive”. The AD50 in the assay filed under Rattus norvegicus [1] is over 10 mg/kg.

For `CCC(=O)C1CC2C3Cc4ccc(O)c5c4C2(CCN3CC2CC2)C(O5)C1=O` (stereo not drawn), in the assay with Mus musculus [2], the ED50 entry is “inactive”. Besides, the AD50 in the assay filed under Rattus norvegicus [1] is 0.52 mg/kg.

Molecule `CO[C@@]12CC[C@@]3(C[C@@H]1[C@](C)(O)C(C)(C)C)[C@H]1Cc4ccc(O)c5c4[C@@]3(CCN1CC1CC1)[C@H]2O5` [BUPRENORPHINE] registered an ED50 in the assay filed under Mus musculus [3] of 0.13 mg/kg. Besides, in the assay filed under Rattus norvegicus [4], the AD50 result was “unable to achieve satisfactory dose response”.

On to `CCCCCCC(=O)C1CC2C3Cc4ccc(O)c5c4C2(CCN3CC2CC2)C(O5)C1=O` (stereo not drawn), for which it took a dose of 0.4 mg/kg to reach the 50% effect level in the assay filed under Mus musculus [3] (ED50). The AD50 entry in the assay with Rattus norvegicus [5] is “inactive”.

Take `O=C1CCC2C3Cc4ccc(O)c5c4C2(CCN3CC2CC2)C1O5` (stereo not drawn): the 50% effect level in the assay filed under Mus musculus [3] (ED50) was put at a dose of 1.3 mg/kg. Also, in the assay listed under Rattus norvegicus [1], the AD50 came to 0.19 mg/kg.

Regarding `CCCCC(=O)C1CC2C3Cc4ccc(OC)c5c4C2(CCN3CC2CC2)C(O5)C1=O` (stereo not drawn), the ED50 in the assay filed under Mus musculus [3] was over 10 mg/kg. The AD50 entry in the assay with Rattus norvegicus [5] was “inactive”.

In the assay listed under Mus musculus [3], `COc1ccc2c3c1OC1C(=O)C(C(C)=O)CC4C(C2)N(CC2CC2)CCC314` (stereo not drawn) gave an ED50 of over 10 mg/kg. In the assay listed under Rattus norvegicus [1], this molecule had an AD50 of over 10 mg/kg.

In turn, `CCCCCC(=O)C1CC2C3Cc4ccc(O)c5c4C2(CCN3CC2CC2)C(O5)C1=O` (stereo not drawn) yielded an AD50 in the assay listed under Rattus norvegicus [1] of 22 mg/kg.

Take `CCCCCC(=O)C1CC2C3Cc4ccc(OC)c5c4C2(CCN3CC2CC2)C(O5)C1=O` (stereo not drawn): the AD50 entry in the assay with Rattus norvegicus [5] was “inactive”.

As for `CCCC(=O)C1CC2C3Cc4ccc(OC)c5c4C2(CCN3CC2CC2)C(O5)C1=O` (stereo not drawn), the 50% effect level in the assay filed under Mus musculus [3] (ED50) was put at a dose of 2.8 mg/kg. Besides, in the assay filed under Rattus norvegicus [1], the AD50 amounted to 8.1 mg/kg.

In the assay filed under Mus musculus [3], `CCC(=O)C1CC2C3Cc4ccc(OC)c5c4C2(CCN3CC2CC2)C(O5)C1=O` (stereo not drawn) yielded an ED50 of over 10 mg/kg. In the assay listed under Rattus norvegicus [1], this molecule registered an AD50 of 6.5 mg/kg.

In the assay filed under Mus musculus [3], `CCCCCC(=O)C1CC2C3Cc4ccc(OC)c5c4C2(CCN3C)C(O5)C1=O` (stereo not drawn) had an ED50 of 4 mg/kg.

For the molecule `CN1CC[C@]23c4c5ccc(O)c4O[C@H]2C(=O)CC[C@H]3[C@H]1C5` [HYDROMORPHONE], the ED50 in the assay filed under Mus musculus [3] worked out at 0.08 mg/kg.

On to `COc1ccc2c3c1OC1C(=O)C(C(=O)c4ccc(F)cc4)CC4C(C2)N(CC2CC2)CCC314` (stereo not drawn), for which the ED50 result with Mus musculus [2] is “inactive”. This molecule returned an AD50 in the assay listed under Rattus norvegicus [1] of over 10 mg/kg.

In turn, `CC(=O)C1CC2C3Cc4ccc(O)c5c4C2(CCN3CC2CC2)C(O5)C1=O` (stereo not drawn) gave an ED50 in the assay filed under Mus musculus [3] of 4 mg/kg. The molecule also gave an AD50 in the assay filed under Rattus norvegicus [1] of 1.3 mg/kg.

`CCCCCCC(=O)C1CC2C3Cc4ccc(OC)c5c4C2(CCN3CC2CC2)C(O5)C1=O.Cl` (stereo not drawn) gave an ED50 in the assay listed under Mus musculus [3] of over 10 mg/kg. For the same molecule, the AD50 in the assay filed under Rattus norvegicus [1] was over 10 mg/kg.

Take `CN1CC[C@]23c4c5ccc(O)c4O[C@H]2[C@@H](O)C=C[C@H]3[C@H]1C5` [MORPHINE]: the ED50 in the assay listed under Mus musculus [3] is 0.79 mg/kg.

Molecule `COc1ccc2c3c1OC1C(=O)C(C(C)=O)CC4C(C2)N(C)CCC314` (stereo not drawn) returned an ED50 in the assay listed under Mus musculus [3] of 23.5 mg/kg.

Turning to `CCCC(=O)C1CC2C3Cc4ccc(OC)c5c4C2(CCN3C)C(O5)C1=O` (stereo not drawn), the ED50 entry in the assay on Mus musculus [2] was “inactive”.

On to `COc1ccc2c3c1OC1C(=O)C(C(=O)C(C)C)CC4C(C2)N(CC2CC2)CCC314` (stereo not drawn), for which, in the assay filed under Rattus norvegicus [1], the AD50 worked out at 2.8 mg/kg.

In the assay filed under Mus musculus [3], `CCCC(=O)C1CC2C3Cc4ccc(O)c5c4C2(CCN3C)C(O5)C1=O` (stereo not drawn) came in with an ED50 of 5.2 mg/kg.

`COc1ccc2c3c1OC1C(=O)CCC4C(C2)N(CC2CC2)CCC314` (stereo not drawn) came in with an ED50 in the assay filed under Mus musculus [3] of 17 mg/kg. In the assay filed under Rattus norvegicus [1], this molecule showed an AD50 of 3.4 mg/kg.

Turning to `O=C(c1ccccc1)C1CC2C3Cc4ccc(O)c5c4C2(CCN3CC2CC2)C(O5)C1=O` (stereo not drawn), the AD50 in the assay filed under Rattus norvegicus [1] is 0.24 mg/kg.

In turn, `CC(C)C(=O)C1CC2C3Cc4ccc(O)c5c4C2(CCN3CC2CC2)C(O5)C1=O` (stereo not drawn) registered an AD50 in the assay listed under Rattus norvegicus [1] of 0.81 mg/kg.

In turn, `CCCCC(=O)C1CC2C3Cc4ccc(O)c5c4C2(CCN3CC2CC2)C(O5)C1=O` (stereo not drawn) came in with an AD50 in the assay listed under Rattus norvegicus [1] of 3.3 mg/kg.

Regarding `O=C(c1ccc(F)cc1)C1CC2C3Cc4ccc(O)c5c4C2(CCN3CC2CC2)C(O5)C1=O` (stereo not drawn), the ED50 in the assay listed under Mus musculus [3] was over 10 mg/kg. For the same molecule, the AD50 in the assay filed under Rattus norvegicus [1] was about 10 mg/kg.

Regarding `COc1ccc2c3c1O[C@H]1C(=O)CC[C@H]4[C@@H](C2)N(C)CC[C@]314` [HYDROCODONE], the 50% effect level in the assay listed under Mus musculus [3] (ED50) was put at a dose of 1.06 mg/kg.

`CCCC(=O)C1CC2C3Cc4ccc(O)c5c4C2(CCN3CC2CC2)C(O5)C1=O` (stereo not drawn) gave an AD50 in the assay filed under Rattus norvegicus [1] of 2.6 mg/kg.

The record behind these values is ChEMBL document CHEMBL1122118, “Novel opiates and antagonists. 4. 7-Alkanoylhydromorphones” (1982).
